# m5-HT2A agonist – agonists of mouse serotonin 5-HT2A receptor (HTR2A) | 360,000 compounds, 0.66% hits | CHO-K1 mHTR2A beta-arrestin complementation, luminescence; percent of 30 µM serotonin response | P35363 | activation, % at 7.6 µM | AID 624169;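 active means activation above a run cutoff, the mean activation of all tested compounds plus 3 SD, cut at about 14% in these data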
# Beta2AR agonist – human beta-2 adrenergic receptor agonism by FAP. P07550. Am2.2-beta2AR cells, FAP receptor internalization, flow cytometry. response, % (no concentration beside the values). 340,000 compounds, 0.43% hits. AID 504454;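 active means response above a set limit, near 3 SD of response in nonfluorescent compounds, cut at about 42% in these data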
# TAAR1 agonist – agonists of human TAAR1 | Q96RJ0 | CHO RD-HGA16 TAAR1, Fluo-8 calcium fluorescence; vehicle wells 0%, saturating PEA agonist 100% | activation, % at 3 µM | 360,000 compounds, 0.99% hits | AID 624467;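 active means activation above the mean activation of all test compounds in the run plus 3 SD, cut at about 38% in these data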
# Target sequence (Q96RJ0 whole entry, looked up): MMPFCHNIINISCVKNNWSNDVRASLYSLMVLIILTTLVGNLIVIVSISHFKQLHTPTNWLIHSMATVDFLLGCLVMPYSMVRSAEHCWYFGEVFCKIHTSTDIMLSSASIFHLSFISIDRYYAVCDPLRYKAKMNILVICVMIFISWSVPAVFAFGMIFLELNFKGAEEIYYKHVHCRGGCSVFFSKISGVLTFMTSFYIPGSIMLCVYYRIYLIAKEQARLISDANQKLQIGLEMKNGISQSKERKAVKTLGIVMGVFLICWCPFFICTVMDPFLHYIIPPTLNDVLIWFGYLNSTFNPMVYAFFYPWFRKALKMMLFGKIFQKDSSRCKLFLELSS
#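 System: CHO-derived RD-HGA16 cells with stable Gα16 and human TAAR1. Times: 17-24 h plating, Fluo-8 75 min 37 °C, 30 min RT. Measured by: calcium-sensitive Fluo-8 signal, excitation 470-495, emission 515-575 nm. Read-out basis: % activation relative to PEA EC100 response. Control set: DMSO and PEA EC100. Repeats: no replicates (n 1).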
# MC4R antag cAMP – human MC4R antagonism in cAMP assay. P32245. MC4R-expressing cells, MTII-stimulated cAMP, LANCE TR-FRET. inhibition, % at 6.5 µM. 360,000 compounds, 0.48% hits. AID 540295;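 active means inhibition above its plate's cutoff, the mean of tested wells on that plate plus 3 SD, cut at about 29% in these data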
# Target sequence (P32245 whole entry, looked up): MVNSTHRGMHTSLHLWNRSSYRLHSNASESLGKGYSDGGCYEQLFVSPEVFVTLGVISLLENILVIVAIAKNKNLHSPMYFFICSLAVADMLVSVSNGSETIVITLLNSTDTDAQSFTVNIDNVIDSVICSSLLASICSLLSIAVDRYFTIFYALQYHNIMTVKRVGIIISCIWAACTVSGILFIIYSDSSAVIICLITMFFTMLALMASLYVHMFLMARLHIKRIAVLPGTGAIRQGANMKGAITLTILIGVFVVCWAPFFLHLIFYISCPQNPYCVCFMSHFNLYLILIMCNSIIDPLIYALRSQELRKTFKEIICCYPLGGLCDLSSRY
#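 Assay system: U2OS cells stably expressing human melanocortin 4 receptor (MC4R) / Dosing: 6.5 µM / Timing: compound 30 min, challenge 1 h, detection 1 h / Measured by: Eu-cAMP/anti-cAMP TR-FRET, emission 671 nm / Replicates: singlicate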
# TAAR1 antagonist – antagonists of human TAAR1; Q96RJ0; CHO RD-HGA16 TAAR1, Fluo-8 calcium fluorescence, antagonist; inhibition, % at 3 µM; 360,000 compounds, 1.5% hits;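 active means inhibition above a per-plate cutoff, the mean inhibition of test compounds on that plate plus 3 SD, cut at about 49% in these data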
#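 System: CHO RD-HGA16 cells bearing hTAAR1. Reagent: EC80 β-phenethylamine stimulus. Schedule: seeding 17-24 h prior, 75-min 37 °C, 30-min RT dye loading. Signal: Fluo-8 intracellular calcium dye fluorescence, real-time kinetic reads. Read-out: % inhibition from peak post-agonist over basal fluorescence ratio. Benchmarks: vehicle wells and EC80 agonist wells. Replicates: n of 1.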
# MC4R barr agon – human MC4R agonism via beta-arrestin. P32245. U2OS MC4R beta-arrestin complementation, luminescence; percent of melanotan II response, DMSO zero. activation, % at 8.9 µM. 360,000 compounds, 0.98% hits;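 active means activation above a per-plate cutoff, the mean activation of sample wells on that plate plus 3 SD, cut at about 8% in these data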
# A number is an active result; i = inactive; nt = not tested or not shown. Compounds with a hit are over-represented: about 4.3% of the library has one in this group of screens.
SMILES,m5-HT2A agonist,Beta2AR agonist,TAAR1 agonist,MC4R antag cAMP,TAAR1 antagonist,MC4R barr agon
Nc1[nH]c(C(=O)c2ccccc2)c(-c2ccccn2)c1C(=O)c1c[nH]c2ccccc12,nt,nt,i,nt,i,nt
Cc1ccc(Cl)cc1N1CCN(C(=O)C2CCN(S(=O)(=O)c3cccnc3)CC2)CC1,i,i,i,i,i,i
Cc1ccc(S(=O)(=O)N2CC3C(=O)C[C@@H](c4ccccc4)N(S(=O)(=O)c4cccc(Cl)c4)C3CC2c2ccccc2)cc1 (some centres not stated),i,nt,i,nt,i,nt
Nc1ncnn1Cc1ccccc1,i,nt,i,i,i,i
Cc1ccccc1C(=O)N1CCC2CC1c1cc(-c3ccc(F)cc3)ccc12 (configuration not stated),i,i,i,i,59.5,i
Cc1nn(C(=O)CCC(=O)NCc2cccc(F)c2)c2ccccc12,i,i,i,i,i,i
CC1Cc2nc(SCC(=O)N3CCN(c4ccccc4)CC3)n(CCc3ccccc3)c(=O)c2S1 (configuration not stated),i,i,i,i,52,i
NS(=O)(=O)c1cccc(NC(=O)COC(=O)C2(c3cccc(F)c3)CCCC2)c1,i,i,i,i,52,i
Cc1cccc(C(=O)c2cnc3ccccc3c2-c2ccccc2)c1,i,i,i,i,49,i
C=CCc1cccc2cc(C(=O)N3CCOCC3)c(=O)oc12,i,i,i,i,i,i
Cn1ncc2c(O/N=C(\N)c3ccc(C(C)(C)C)cc3)ncnc21,i,49.0,nt,i,nt,36.5
COC(=O)[C@]12C[C@H](CC(=O)NCc3ccc(OC)c(OC)c3)C(=O)N(CCC3=CCCCC3)C1=C[C@H](C(C)(C)C)O[C@@H]2C,nt,nt,i,nt,i,nt
OC(CNc1nc(-c2cccnc2)nc2ccccc12)c1ccccc1 (configuration not stated),i,i,i,i,49.0,i
COc1ccc(CNC(=O)COC(=O)/C=C/c2cccc(Cl)c2)cc1,i,i,i,i,i,8.3
Cc1ccc(C)c(N2CCN(C(=O)C3CCN(S(=O)(=O)c4cccc5nsnc45)CC3)CC2)c1,i,i,i,i,54,i
O=C(/C=C/c1ccc2c(c1)OCCCO2)c1ccccc1O,i,i,i,i,i,i
CCOC(=O)C1=CCN(S(=O)(=O)c2ccc(Cl)cc2)C1c1cccc(Br)c1 (configuration not stated),nt,nt,i,nt,i,nt
O=C(N1CCOCC1)C12OC3CC(CC(C3)O1)O2,i,nt,i,nt,i,nt
COc1ccc(NC(=O)c2ccc(Cl)c(S(=O)(=O)N3CCc4ccccc4C3)c2)cn1,i,i,i,i,65.6,i
COc1ccccc1/C=N/N1CCN(c2ccc(Cl)cc2)CC1,i,i,i,i,i,i
O=C(COC(=O)/C=C/c1cccc(C(F)(F)F)c1)NCc1ccco1,i,i,i,i,i,i
CC1(C(=O)NCc2ccccc2)CN(S(C)(=O)=O)CC(=O)N1CCc1c[nH]c2ccccc12 (configuration not stated),i,nt,i,nt,i,nt
O=C(COC(=O)c1ccc2c(c1)C(=O)N(c1cccc3ncccc13)C2=O)c1ccc(Cl)cc1,i,63,i,i,i,i
COC(=O)c1ccccc1-c1ccc(/C=N/NC(=O)c2cc3ccccc3o2)o1,i,i,i,i,55.4,i
CC(C)c1cccc(C2=CC(=O)C[C@H](c3ccc(F)cc3)C2)c1,i,i,i,i,52,i
SMILES,m5-HT2A agonist,Beta2AR agonist,TAAR1 agonist,MC4R antag cAMP,TAAR1 antagonist,MC4R barr agon
c1cc(SC2CCCCC2)cc(-c2nc3cnccn3c2NC2CCCCC2)c1,i,50,i,i,i,i
CNc1nc(-c2ccc3c(c2)CCN3C(=O)c2ccccc2F)cs1,i,i,i,i,53,i
O=C(Nc1ccc(-c2csc(Nc3ccccc3)n2)cc1)c1cccc(C(F)(F)F)c1,i,i,i,i,52,i
COc1ccc(C(CNC(=O)c2ccc(NS(=O)(=O)c3ccc4c(c3)OCCO4)cc2)N(C)C)cc1 (configuration not stated),i,i,i,i,i,i
O=C(Nc1sc2c(c1C(=O)O)CCCC2)c1cccs1,i,i,i,i,i,i
COCCCNC(=S)N1CCN(c2nc(-c3ccc(Cl)cc3)cs2)CC1,i,nt,i,i,61.5,i
CN1c2ccccc2-c2ccccc2S1(=O)=O,i,i,i,i,i,i
Nc1sc2c(c1C(=O)NC1CCS(=O)(=O)C1)CCCC2 (configuration not stated),22,i,i,i,i,i
CN(C)CCCN(C(=O)c1ccc(S(=O)(=O)N2CCc3ccccc3C2)cc1)c1nc2c(F)cccc2s1,i,i,i,i,i,i
COc1ccc2c(c1)[C@@]1(OCCC=C[C@H]1C)C(=O)N2Cc1ccccc1C(F)(F)F,nt,nt,i,nt,i,nt
O=C(Nc1ccccc1N1CCN(C(=O)c2ccccc2)CC1)c1ccc([N+](=O)[O-])o1,i,i,i,i,54.9,i
CCOC(=O)CN(C(=O)Cn1nnc(-c2ccc(OC)cc2)n1)C(C(=O)NC1CCCC1)c1ccc(F)cc1 (configuration not stated),i,i,i,i,i,i
CCOc1ccccc1-n1nnnc1SCc1nc2ccccc2s1,i,i,i,i,52.9,i
Cc1ccc(C(=O)OCn2ncc(Cl)c(Cl)c2=O)cc1,i,62,i,i,i,i
COc1ccc(CCNC(=O)/C=C/c2ccco2)cc1OC,i,i,i,i,i,i
Cc1[nH]n(-c2ccc([N+](=O)[O-])cc2)c(=O)c1C=NCCc1c[nH]c2ccccc12,i,i,i,i,i,8.4
O=C(CSc1ccc(-c2ccc3c(c2)OCO3)nn1)Nc1nccs1,i,i,i,i,i,9.5
Cc1ccc([N+](=O)[O-])cc1NC(=O)C(Sc1ccccc1)c1ccccc1 (configuration not stated),i,i,i,i,52,i
CCN(CC)c1ccc2cc(-c3nc4ccccc4n3C)c(=O)oc2c1,i,i,i,i,55,i
c1ccc(CN2c3ccccc3-c3nc4ccccc4n3C2c2ccccn2)cc1 (configuration not stated),i,i,i,i,55,i
CC1(C(=O)NCc2ccccc2)CN(S(C)(=O)=O)CC(=O)N1Cc1ccco1 (configuration not stated),nt,nt,i,nt,i,nt
Cc1ccc(SCc2ccc(C(=O)Nc3cccc([N+](=O)[O-])c3)cc2)cc1,i,i,i,i,i,27
O=C(NCc1ccc(Cl)cc1)c1cc(-c2ccco2)on1,i,i,i,i,i,i
CCn1cc(C(=O)NC(C)C23CC4CC(CC(C4)C2)C3)cn1 (configuration not stated),i,i,i,i,i,i
COc1cc(NC(=O)CN2C(=O)C(=O)N(CC(C)C)C2=O)cc(OC)c1,i,i,i,i,i,i
COc1ccc(Cc2nnc(SCC(=O)Nc3ccccc3C)n(N)c2=O)cc1,i,i,i,i,i,i
